How the values were obtained:
[1] = biological target: T1, Hemoglobin HbA (Homo sapiens) (UniProt P69905+P68871); assay: Binding affinity to hemoglobin (unknown origin) assessed as increase in release of carbon monooxide from carboxyhemoglobin by measuring half life of carboxyhemoglobin at 20:1 compound/Hb tetramer ratio incubated for 1 hr measured every 15 mins for 90 mins (reference value: 80 +/- 0.3 min); assay type: protein-complex assay
[2] = Hemolytic activity against human RBC assessed as fraction of extracellular Hb level at 1 mM after 1 hr relative to total Hb level; assay type: ADME, cell-based, Erythrocyte; conditions: red blood cells (erythrocytes), read-out: Activity
Summary of the method: (§1)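 Human red blood cells (50 µM Hb) incubated with compound at 1 mM in 0.1 vol % DMSO. Read-out is extracellular Hb as a fraction of total Hb. "-" denotes less than 1% of total Hb released.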

[3] = Aqueous solubility of the compound in DMSO/[…] solution at 2.5 mM; assay type: physicochemical; conditions: 2500 µM
Summary of the method: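 Compound made up at 2.5 mM in DPBS containing 1 vol% DMSO. Scored by visual inspection of the solution: "+" if no aggregates or crystals are seen, "-" if aggregates or crystals appear.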

[4] = biological target: T1, Hemoglobin HbA (Homo sapiens); assay: Binding affinity to hemoglobin (unknown origin) assessed as increase in release of carbon monooxide from carboxyhemoglobin by measuring half life of carboxyhemoglobin at 5:1 compound/Hb tetramer ratio incubated for 1 hr measured every 15 mins for 90 mins (reference value: 80 +/- 0.3 min); assay type: protein-complex assay
[5] = (§2) Hemolytic activity against human RBC assessed as increase in fraction of extracellular Hb level at 1 mM after 1 hr; assay type: ADME, cell-based, Erythrocyte; conditions: red blood cells (erythrocytes), read-out: Activity; summary of the method: as §1
Erythrocyte = assay: as §2; assay type: ADME, cell-based; conditions: erythrocyte, 1 h, 1000 µM; summary of the method: as §1
[6] = biological target: T1, Hemoglobin HbA (Homo sapiens); assay: Binding affinity to hemoglobin (unknown origin) assessed as partial oxygen pressure at which 50% of Hb is oxygenated (reference value: 17 +/- 0.3 mmHg); assay type: protein-complex assay

T1 sequence (P68871 2-147 partner limits assumed): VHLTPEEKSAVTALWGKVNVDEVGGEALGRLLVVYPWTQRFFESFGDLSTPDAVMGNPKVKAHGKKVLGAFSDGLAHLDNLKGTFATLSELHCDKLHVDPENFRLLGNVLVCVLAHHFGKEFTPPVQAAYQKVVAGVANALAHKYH
T1 sequence (P69905 2-142 limits assumed): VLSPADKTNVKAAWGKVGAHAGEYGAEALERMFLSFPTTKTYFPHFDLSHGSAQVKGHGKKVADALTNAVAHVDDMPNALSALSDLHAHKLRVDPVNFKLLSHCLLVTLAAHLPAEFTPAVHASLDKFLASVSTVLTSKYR

| T1/2 [1] | solubility [3] | T1/2 [4] | Activity [6] | Structure (SMILES) | hemolysis at 1 h, 1000 µM [2] | hemolysis at 1 h, 1000 µM [5] | Activity (Erythrocyte) |
| --- | --- | --- | --- | --- | --- | --- | --- |
| 1.12 h | Insoluble | 1.2 h | – | Cc1cc(C)cc(C(=O)N[C@H](Cc2ccc(-c3ccc(CN(C)C)o3)cc2)C(=O)N[C@@H](Cc2c[nH]c3ccccc23)C(=O)O)c1 | < 1% | – | – |
| 1.08 h | Insoluble | 1.23 h | – | Cc1cc(C)cc(C(=O)N(C)[C@H](Cc2ccccc2)C(=O)N[C@@H](Cc2c[nH]c3ccccc23)C(=O)O)c1 | < 1% | – | – |
| 1 h | Insoluble | 1.18 h | – | Cc1cc(C)cc(C(=O)N[C@H](Cc2ccc(-c3ccco3)cc2)C(=O)N[C@@H](Cc2c[nH]c3ccccc23)C(=O)O)c1 | – | 1 to 2% | – |
| – | Insoluble | 1.15 h | 19 mmHg | Cc1cc(C)cc(C(=O)N(C)[C@H](Cc2ccc(-c3ccccc3)cc2)C(=O)N[C@@H](Cc2c[nH]c3ccccc23)C(=O)O)c1 | – | – | Toxic |
| 1.08 h | Soluble | 1.17 h | – | Cc1cc(C)cc(C(=O)N[C@H](Cc2ccc(-c3c(CO)noc3C)cc2)C(=O)N[C@@H](Cc2c[nH]c3ccccc23)C(=O)O)c1 | < 1% | – | – |
| 1.05 h | Insoluble | – | – | Cc1cc(C)cc(C(=O)N[C@H](Cc2ccccc2)C(=O)N[C@@H](Cc2c[nH]c3ccccc23)C(=O)O)c1 | < 1% | – | – |

Continued, molecule first:

| Structure (SMILES) | T1/2 [1] | solubility [3] | T1/2 [4] | Activity [6] | hemolysis at 1 h, 1000 µM [2] | hemolysis at 1 h, 1000 µM [5] | Activity (Erythrocyte) |
| --- | --- | --- | --- | --- | --- | --- | --- |
| Cc1cc(C)cc(C(=O)N[C@H](Cc2ccc(-c3cnn(C)c3)cc2)C(=O)N[C@@H](Cc2c[nH]c3ccccc23)C(=O)O)c1 | 1.15 h | Soluble | 1.23 h | – | < 1% | – | – |
| Cc1cc(C)cc(C(=O)N[C@H](Cc2ccc(-c3ccccc3)cc2)C(=O)N[C@@H](Cc2c[nH]c3ccccc23)C(=O)O)c1 | 1.07 h | Insoluble | 1.15 h | – | < 1% | – | – |
| Cc1cc(C)cc(C(=O)N[C@H](Cc2ccc(-c3cncnc3)cc2)C(=O)N[C@@H](Cc2c[nH]c3ccccc23)C(=O)O)c1 | 1.28 h | Soluble | 1.33 h | – | < 1% | – | – |
| Cc1cc(C)cc(C(=O)N[C@H](Cc2ccc(-c3c(C)noc3C)cc2)C(=O)N[C@@H](Cc2c[nH]c3ccccc23)C(=O)O)c1 | 0.95 h | Insoluble | 1.2 h | – | < 1% | – | – |
| Cc1cc(C)cc(C(=O)N[C@H](Cc2ccc(-c3c(C(=O)O)noc3C)cc2)C(=O)N[C@@H](Cc2c[nH]c3ccccc23)C(=O)O)c1 | 1.18 h | Soluble | 1.3 h | – | < 1% | – | – |

Reference: ChEMBL document CHEMBL4196122, “Design, Synthesis, and Biological Evaluation of Allosteric Effectors That Enhance CO Release from Carboxyhemoglobin” (ACS Med Chem Lett, 2018)
